{"source": "ChEMBL document CHEMBL5252639", "about": "“Exploration of cytotoxic potential and tubulin polymerization inhibition activity of cis-stilbene-1,2,3-triazole congeners” (RSC Med Chem, 2023)", "key": {"HCT-116 [1]": {"test_system": "HCT-116", "experiment": "Induction of apoptosis in human HCT-116 cells assessed as viable cells at 1.62 uM measured after 24 hrs by Annexin V-FITC/propidium iodide staining based flow cytometry (reference value: 99.71%)", "type": "functional", "settings": "read-out: Activity"}, "HCT-116 [2]": {"test_system": "HCT-116", "experiment": "Induction of apoptosis in human HCT-116 cells assessed as cell rounding at 1.62 uM measured for 24 hrs by AO/EB staining based microscopic analysis", "type": "functional"}, "HCT-116 [3]": {"test_system": "HCT-116", "experiment": "Induction of apoptosis in human HCT-116 cells assessed as late apoptotic cells at 1.62 uM measured after 24 hrs by Annexin V-FITC/propidium iodide staining based flow cytometry (reference value: 0.00%)", "type": "functional"}, "HCT-116 [4]": {"test_system": "HCT-116", "experiment": "Induction of cell cycle arrest in human HCT-116 cells assessed as accumulation of cells at G0/G1 phase at 6.50 uM measured after 48 hrs by PI staining based flow cytometry analysis relative to control (reference value: 70.34%)", "type": "functional", "settings": "dose 6.5 µM"}, "HCT-116 [5]": {"test_system": "HCT-116", "experiment": "Induction of cell cycle arrest in human HCT-116 cells assessed as accumulation of cells at S phase at 3.25 uM measured after 24 hrs by PI staining based flow cytometry analysis relative to control (reference value: 5.55%)"}, "HCT-116 [6]": {"test_system": "HCT-116", "experiment": "Induction of apoptosis in human HCT-116 cells assessed as necrotic cells at 6.50 uM measured after 24 hrs by Annexin V-FITC/propidium iodide staining based flow cytometry (reference value: 0.00%)", "type": "functional", "settings": "dose 6.5 µM"}, "HCT-116 [7]": {"test_system": "HCT-116", "experiment": "Cytotoxicity against human HCT-116 cells assessed as inhibition of cell growth measured for 24 hrs by MTT assay", "type": "functional, cell-based", "settings": "HCT-116, 24 h", "summary_of_the_method": "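Cells were kept at 37 °C with 5% CO2 in suitable medium with 10% FBS and 1% antibiotic-antimycotic, and passaged at 80-90% confluency using 0.25% trypsin/1 mM EDTA. They were seeded at 1×10^3–4×10^3 cells/well and attached overnight. Compounds came from 10 mM DMSO stocks diluted in medium and were applied for 24 h. MTT (0.5 mg/mL) was added for 4 h at 37 °C, formazan was dissolved in DMSO, and absorbance was read at 570 nm.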"}, "HCT-116 [8]": {"test_system": "HCT-116", "experiment": "Induction of apoptosis in human HCT-116 cells assessed as viable cells at 6.50 uM measured after 24 hrs by Annexin V-FITC/propidium iodide staining based flow cytometry (reference value: 99.71%)", "type": "functional", "settings": "read-out: Activity"}, "HCT-116 [9]": {"test_system": "HCT-116", "experiment": "Induction of cell cycle arrest in human HCT-116 cells assessed as accumulation of cells at G0/G1 phase at 1.62 uM measured after 24 hrs by PI staining based flow cytometry analysis relative to control (reference value: 70.34%)"}, "HCT-116 [10]": {"test_system": "HCT-116", "experiment": "Induction of apoptosis in human HCT-116 cells assessed as cell fragmentation measured for 24 hrs by DAPI staining based microscopic analysis", "type": "functional", "settings": "dose 1.62-6.5 µM", "summary_of_the_method": "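Cells were seeded at 1×10^6 cells/well in 24-well plates and cultured 24 h. […] After PBS washing they were fixed in 4% paraformaldehyde for 30 min, permeabilized with 0.1% Triton X for 15 min, and stained with 1 µM DAPI for 15 min. Imaging used fluorescence microscopy (ex 350/em 460 nm) at 20X.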"}}, "note": "Activity calls are given as the source filed them. The rule behind the calls is not given here.", "data": [{"smiles": "COc1ccc(/C=C(/C(=O)OCc2cn(Cc3cc(F)ccc3F)nn2)c2ccc(OC)c(OC)c2)cc1OC", "values": [{"measurement": "viability at 1.62 µM", "setting": "HCT-116 [1]", "value": 81.7, "unit": "%"}, {"measurement": "Activity", "setting": "HCT-116 [2]", "value": "Active"}, {"measurement": "Activity", "setting": "HCT-116 [3]", "value": 0.16, "unit": "%"}, {"measurement": "Activity", "setting": "HCT-116 [4]", "value": 38.48, "unit": "%"}, {"measurement": "Activity", "setting": "HCT-116 [5]", "value": 9.51, "unit": "%"}, {"measurement": "Activity", "setting": "HCT-116 [6]", "value": 12.94, "unit": "%"}, {"measurement": "IC50", "setting": "HCT-116 [7]", "value": 3.25, "unit": "µM"}, {"measurement": "viability at 6.5 µM", "setting": "HCT-116 [8]", "value": 27.5, "unit": "%"}, {"measurement": "Activity", "setting": "HCT-116 [9]", "value": 70.12, "unit": "%"}, {"measurement": "Activity", "setting": "HCT-116 [10]", "value": "Dose-Dependent Effect"}]}]}
